ChEMBL document CHEMBL1155931, “Sulfur-substituted naphthalimides as photoactivatable anticancer agents: DNA interaction, fluorescence imaging, and phototoxic effects in cultured tumor cells” (Bioorg Med Chem, 2008)
The source made the active and inactive calls. No cut-off for these calls is given here.

What was measured:
MCF7 [1] = test: Antiproliferative activity against human MCF7 cells after 24 hrs of drug exposure followed by irradiation at 366 nanometer for 20 mins and subsequent incubation of 72 hrs in drug free media; assay type: functional, cell-based; conditions: MCF7, light or radiation study
In short: (§1)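 Cells grown in MEM with 10% FCS at 37 °C, 5% CO2. Seeded for 48 h (HT-29) or 72 h (MCF-7) before drug. Graded concentrations were tested in six replicates. Continuous runs lasted 72 h (HT-29) or 96 h (MCF-7). Short runs used 24 h drug, then drug-free medium, optionally irradiated 20 min at 366 nm (4 W lamp, 5 cm). Biomass read by crystal violet. IC50 is the mean of ≥2 independent experiments.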

DNA [2] = test: Binding affinity to calf thymus DNA assessed as change in melting temperature at concentration of 0.1 [compound]/[DNA]; assay type: nucleic-acid assay; conditions: Bos taurus
In short: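 CT DNA at 200 µM nucleotide with compound at 20 µM in 10 mM phosphate buffer, pH 7.2, 1% DMSO. Melting followed at 260 nm in 1 °C steps. Tm taken as the midpoint from first-derivative curves. ΔTm accurate within ±1 °C.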

MCF7 [3] = test: Antiproliferative activity against human MCF7 cells after 96 hrs by crystal violet staining; assay type: functional, cell-based; conditions: MCF7, 96 h; in short: as §1
MCF7 [4] = test: Antiproliferative activity against human MCF7 cells after 24 hrs of drug exposure followed by 72 hrs incubation in drug free media; assay type: functional, cell-based; in short: as §1
Escherichia coli = test: Induction of photocleave of Escherichia coli pBR322 DNA after irradiation for 2 hrs at 265 nanometer; conditions: in the assay text read “365 nanometer” for “265 nanometer”
In short: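 pBR322 supercoiled plasmid (0.25 µg) in Tris–HCl pH 7.5 with compound at 50 µM (DMSO stock). Irradiated 2 h at 365 nm (8 W, 10 cm). Run on 1% agarose, ethidium bromide stain. Nicked/linear DNA quantified as percentage of total, mean of two experiments.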

HeLa = test: Reduction of topoisomerase 2alpha protein level in human HeLa cells by Western blotting; assay type: functional, cell-based
HT-29 [5] = test: Antiproliferative activity against human HT29 cells after 72 hrs by crystal violet staining; assay type: functional, cell-based; conditions: HT-29, 72 h; in short: as §1
HT-29 [6] = test: Antiproliferative activity against human HT29 cells after 24 hrs of drug exposure followed by 48 hrs incubation in drug free media; assay type: functional, cell-based; in short: as §1
HT-29 [7] = test: Antiproliferative activity against human HT29 cells after 24 hrs of drug exposure followed by irradiation at 366 nanometer for 20 mins and subsequent incubation of 48 hrs in drug free media; assay type: functional, cell-based; conditions: HT-29, light or radiation study; in short: as §1
DNA [8] = test: Binding affinity to calf thymus DNA assessed as decrease in helical B conformation at 245 nanometer wavelength by circular dichroism; assay type: nucleic-acid assay; conditions: Bos taurus
In short: (§2)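 CD spectra of CT DNA (200 µM nucleotide) after 60 min incubation with 20 µM compound. Recorded after equilibration, when ellipticity no longer changed. DNA concentration set by ε260 = 6600 M^-1 cm^-1.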

DNA [9] = test: Binding affinity to calf thymus DNA assessed as increase in base stacking at 275 nanometer wavelength by circular dichroism; assay type: nucleic-acid assay; conditions: Bos taurus; in short: as §2

Structure (SMILES)	IC50 (MCF7 [1]) [µM]	ΔTm (DNA [2]) [°C]	IC50 (MCF7 [3]) [µM]	IC50 (MCF7 [4]) [µM]	Activity (Escherichia coli)	Activity (HeLa)	IC50 (HT-29 [5]) [µM]	IC50 (HT-29 [6]) [µM]	IC50 (HT-29 [7]) [µM]	Activity (DNA [8])	Activity (DNA [9])
CN(C)CCN1C(=O)c2cccc3c(Sc4nc5ccccc5s4)ccc(c23)C1=O	2.4	3	2.7	7.3	Active	Active	4.4	5.5	1.8		
CN(C)CCN1C(=O)c2cccc3cccc(c23)C1=O	11.3	6	4.5	11.6	Active	Active	3.5	7.2	5.3		
CCSc1ccc2c3c(cccc13)C(=O)N(CCN(C)C)C2=O	4.3	8	4.4	4.5	Active	Active	1.9	2.2	2.5	Active	Active
CCSc1ccc2c3c(cccc13)C(=O)N(CCS)C2=O	> 50	2	> 50	> 50	Active			> 50	> 50		
CN(C)CCN1C(=O)c2cccc3c(SCc4ccccc4)ccc(c23)C1=O	1.7	7	3.4	6.7	Active	inactive	4.1	4.8	1.3	Active	Active
CCCCSc1ccc2c3c(cccc13)C(=O)N(CCN(C)C)C2=O	4	8	2.6	5.7	Active	inactive	4.6	4.3	3	Active	Active
CN(C)CCN1C(=O)c2cccc3c2c(cc2c4ccccc4sc32)C1=O	0.18		0.2	0.17		Active	0.62	0.23	0.21		
CN(C)CCN1C(=O)c2cccc3c(Sc4ccccc4N)ccc(c23)C1=O	4.9	9	2.6	4.8	Active	Active	2.9	2.8	2.8	Active	
